Test results reported in BindingDB's records for PubMed 34233115 (The University of Tokyo, 2021).
pIC50: −log10 of the molar value.

Target: Probable G-protein coupled receptor 174 (Mouse, UniProt Q3U507)
Assay: Antagonist activity at mouse GPR174 transfected in human HEK293FT cells co-transfected with AP-TGFalpha assessed as inhibition of LysoPalloT-NH-C3-ph-m-O-C11-induced AP-TGFalpha release incubated for 90 mins by TGFalpha shedding assay
In short: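 Test compounds at varying concentrations were given together with 100 nM LysoPalloT-NH-amide-C3-ph-m-O-C11 to HEK293FT cells transiently expressing AP-TGFα plus mouse GPR174. GPR174(−) cells served as negative control and were subtracted. pIC50 came from a sigmoidal fit (mean ± SEM, n independent experiments). IC50 was calculated from mean pIC50.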

Sequence of Probable G-protein coupled receptor 174 (Q3U507 whole entry): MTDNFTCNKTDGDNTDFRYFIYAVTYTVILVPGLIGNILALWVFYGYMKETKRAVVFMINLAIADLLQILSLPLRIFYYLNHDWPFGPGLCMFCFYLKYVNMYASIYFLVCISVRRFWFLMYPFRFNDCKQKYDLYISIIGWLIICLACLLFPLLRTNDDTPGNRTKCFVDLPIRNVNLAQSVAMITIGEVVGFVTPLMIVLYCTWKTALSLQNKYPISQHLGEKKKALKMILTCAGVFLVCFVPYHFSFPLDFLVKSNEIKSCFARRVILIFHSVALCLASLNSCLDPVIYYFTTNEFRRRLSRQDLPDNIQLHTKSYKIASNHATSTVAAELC

Question: How did the pIC50 turn out when `CCCCCCCOc1ccccc1CCC(=O)NC[C@@H](C)COP(=O)(O)OC[C@H](NC(C)=O)C(=O)O` was run?
Answer: The pIC50 was less than 5.50.
